Results pooled from the literature.
Protocols differ between the studies behind these lines.
HRH1: Histamine H1 receptor (HRH1, Homo sapiens, UniProt P35367)
CHRM4: Muscarinic acetylcholine receptor M4 (CHRM4, Homo sapiens, UniProt P08173)

The Ki of `CC(C)C[C@H](NC(=O)[C@H](CCCCN)NC(=O)[C@@H]1CCCN1C(=O)[C@@H](N)CCCNC(=N)N)C(=O)N[C@@H](CCCCN)C(=O)O` is reported as > 10 µM (HRH1; cell-free assay, radioligand).
For `Cc1cc(N2CCNCC2)nc2ccccc12`, the Ki was > 63.1 µM (CHRM4; ligand displacement, radioligand; cell membranes).
With `O=C(Nc1cccc(-c2ccn3c(CC4CC4)nnc3c2C(F)(F)F)c1)c1ccc(S(=O)(=O)F)cc1` the EC50 was > 50.1 µM (Metabotropic glutamate receptor 1 (GRM1, Homo sapiens, UniProt Q13255); calcium signal, agonist).
The Kd of `CC(C)(COP(=O)(O)OP(=O)(O)OC[C@H]1O[C@@H](n2cnc3c(N)ncnc32)[C@H](O)[C@@H]1OP(=O)(O)O)[C@@H](O)C(=O)NCCC(=O)NCCSC(=O)c1ccccc1N` is reported as ~57 µM (pqsD (Pseudomonas aeruginosa, UniProt P20582, C113A); binding, ITC).
The Ki of `NC(N)=NCCC[C@H](NC(=O)OCc1ccccc1)C(=O)O` is reported as 1230 µM (Serine protease 1 (PRSS1, Bos taurus, UniProt P00760); enzyme activity, inhibitor, absorbance; pH 7.2).
`N[C@@H](CCP(=O)(O)O)C(=O)O` has an EC50 of 0.151 µM (Metabotropic glutamate receptor 4 (GRM4, Homo sapiens, UniProt Q14833); calcium signal, agonist).
`CSCC[C@H](NC(=O)[C@@H](NC(=O)[C@@H](N)Cc1ccc(O)cc1)C(C)C)C(=O)NCC(=O)N[C@@H](Cc1c[nH]cn1)C(=O)O` has an EC50 of 26.8 µM (Melanocortin receptor 5 (Mus musculus, UniProt P41149); reporter gene, agonist).
With `OC(c1ccc(F)cc1)C(F)(F)CCN1CCC(O)(c2ccc(Cl)cc2)CC1` (racemic) the Ki was 0.408 µM (HRH1; cell-free assay, radioligand).
For `CC[C@H](C)[C@H](NC(=O)[C@H](CCCNC(=N)N)NC(=O)[C@H](CC(C)C)NC(=O)[C@@H](N)Cc1ccccc1)C(=O)N[C@@H](CCCNC(=N)N)C(=O)N1CCC[C@H]1C(=O)N[C@@H](CCCCN)C(=O)O`, the Ki was > 10 µM (HRH1; cell-free assay, radioligand).
With `CNc1nc2cc(OCCCCN3CCN(c4cccc(Cl)c4Cl)CC3)ccc2s1` the Ki was 0.056 µM (HRH1; ligand displacement, radioligand).
For `CCCCC/C=C\C/C=C\C/C=C\C/C=C\CCCC(=O)OCCN`, the Kd was 14 µM (Cytochrome P450 2J2 (CYP2J2, Homo sapiens, UniProt P51589); binding, absorbance).
The Kd of `Nc1cccc2cc3ccccc3cc12` is reported as 9 µM (Ferritin light chain (FTL, Equus caballus, UniProt P02791); binding, fluorescence).
For `c1cc(N2CCNCC2)c2cc[nH]c2c1`, the Ki was > 63.1 µM (CHRM4; ligand displacement, radioligand; cell membranes).
For `CC[C@H](C)[C@H](NC(=O)[C@H](CS)NC(=O)[C@H](CCC(N)=O)NC(=O)[C@H](CC(C)C)NC(=O)[C@H](CCCCN)NC(=O)[C@H](CCCNC(=N)N)NC(=O)[C@H](C)NC(=O)[C@@H](NC(=O)[C@H](CCC(N)=O)NC(=O)[C@@H](NC(=O)[C@H](CCC(=O)O)NC(=O)[C@H](C)NC(=O)[C@H](CCC(N)=O)NC(=O)[C@H](Cc1c[nH]cn1)NC(=S)Nc1ccc2c(c1)C(=O)OC21c2ccc(O)cc2Oc2cc(O)ccc21)C(C)C)[C@@H](C)CC)C(=O)N[C@@H](C)C(=O)N[C@@H](CC(=O)O)C(=O)N[C@@H](CCC(N)=O)C(=O)N[C@@H](Cc1ccccc1)C(=O)N[C@@H](Cc1c[nH]cn1)C(=O)N[C@@H](CCCNC(=N)N)C(=O)N[C@@H](CC(C)C)C(=O)N[C@@H](Cc1c[nH]cn1)C(=O)N[C@H](C(=O)N[C@@H](CCC(N)=O)C(=O)N[C@@H](CCC(N)=O)C(=O)O)C(C)C`, the Kd was 49 µM (Induced myeloid leukemia cell differentiation protein Mcl-1 (MCL1, Homo sapiens, UniProt Q07820, R263A); cell-free assay, FP).
`Fc1ccc([C@@H]2CCNC[C@H]2COc2ccc3c(c2)OCO3)cc1` gave a Ki of 10 µM (Beta-1 adrenergic receptor (ADRB1, Homo sapiens, UniProt P08588); ligand displacement, radioligand).
